Source: ChEMBL document CHEMBL1130173, “A model for binding of structurally diverse natural product inhibitors of protein phosphatases PP1 and PP2A” (J Med Chem, 1997)
*1 amine or outer side, *2 acyl side, *3 side chain or, on linkers, in order; H or OH if unused. Where a SMILES comes first, the peptide text is derived from it. Bridges are numbered along the chain shown (N, C = ends). [ ]: non-standard residue; d: D form. Adda = CO[C@@H](Cc1ccccc1)[C@@H](C)/C=C(C)/C=C/[C@H](N[*:1])[C@H](C)C(=O)[*:2]; dAsp(3S-Me) = C[C@H](C(=O)[*:3])[C@@H](N[*:1])C(=O)[*:2]; d(γGlu) = O=C(O)[C@@H](CCC(=O)[*:2])N[*:1]; NMeDha = C=C(NC)C(=O)O

Experiments:
[1] = molecular target: T1, Serine-threonine protein phosphatase 2A regulatory subunit (Gallus gallus, UniProt Q8AWE3); assay: (§1) Observed inhibition activity of the compounds against protein phosphatases 2A (PP2A)
T1 sequence (Q8AWE3 whole entry): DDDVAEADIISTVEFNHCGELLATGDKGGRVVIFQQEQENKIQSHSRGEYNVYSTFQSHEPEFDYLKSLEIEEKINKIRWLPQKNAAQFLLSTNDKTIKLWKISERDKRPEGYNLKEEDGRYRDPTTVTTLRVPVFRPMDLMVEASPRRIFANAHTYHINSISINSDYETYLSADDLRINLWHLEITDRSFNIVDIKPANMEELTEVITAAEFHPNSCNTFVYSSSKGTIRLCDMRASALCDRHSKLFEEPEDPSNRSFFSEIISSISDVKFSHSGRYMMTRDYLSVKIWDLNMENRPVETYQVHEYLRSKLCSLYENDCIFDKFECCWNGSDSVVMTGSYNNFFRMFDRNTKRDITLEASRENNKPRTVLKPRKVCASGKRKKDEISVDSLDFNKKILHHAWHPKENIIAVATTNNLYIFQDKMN
Summary of the method: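 Commercial PP2A (e.g. 3 mU) in MOPS/2-mercaptoethanol/MgCl2/albumin dilution buffer. Preincubated 10 min with inhibitor at pH 8.0 Tris-HCl. Reaction started with KR-pT-IRR phosphopeptide (0.2 mM stock), 60 min at 22 °C. Released phosphate measured by malachite green at 650 nm after 20 min development; IC50 from inhibition curves.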

[2] = molecular target: T2, Serine/threonine-protein phosphatase 2A 55 kDa regulatory subunit B alpha isoform (Homo sapiens, UniProt P63151); assay: as §1
T2 sequence (P63151 whole entry): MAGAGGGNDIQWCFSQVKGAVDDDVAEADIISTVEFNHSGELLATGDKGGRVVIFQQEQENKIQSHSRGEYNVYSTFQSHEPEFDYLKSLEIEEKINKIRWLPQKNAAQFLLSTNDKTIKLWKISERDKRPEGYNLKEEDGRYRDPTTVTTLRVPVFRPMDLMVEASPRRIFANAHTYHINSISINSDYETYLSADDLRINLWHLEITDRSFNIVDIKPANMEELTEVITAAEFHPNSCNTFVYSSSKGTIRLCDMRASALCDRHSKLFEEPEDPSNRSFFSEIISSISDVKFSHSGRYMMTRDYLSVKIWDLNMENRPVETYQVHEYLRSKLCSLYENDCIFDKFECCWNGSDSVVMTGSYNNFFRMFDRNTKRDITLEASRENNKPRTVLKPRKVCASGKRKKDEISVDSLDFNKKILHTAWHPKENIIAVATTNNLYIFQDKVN

[3] = molecular target: T1, Serine-threonine protein phosphatase 2A regulatory subunit; assay: Observed inhibition activity against protein phosphatase 2A (PP2A)
[4] = molecular target: T1, Serine-threonine protein phosphatase 2A regulatory subunit; assay: Inhibition activity against protein phosphatase 2A (PP2A), activity taken from literature

With `COC[C@@H]([C@H](O)[C@H](O)C(=O)NCC[C@H](C)c1nc(/C=C/C[C@@H]2O[C@]3(C[C@@H](O)[C@@H]2C)O[C@H]([C@H](C[C@H](O)[C@H](C)[C@H](O)[C@H](C)/C=C(C)/C(C)=C/C=C/C(C)=C\C#N)OC)[C@H](OP(=O)(O)O)C3(C)C)co1)N(C)C` [CALYCULIN A] the IC50 [1] was 7.3 nM.
Work on `COC([C@H](OC(=O)C[C@@H](O)C1=C(C)C(=O)OC1=O)C(C)C)[C@H](O)CC(=O)[C@@H](C)[C@@H](O)CC[C@@H](C)[C@@H]1O[C@]2(CC[C@@H](C)[C@H](CC[C@H](C)C(C)=O)O2)CC[C@@H]1C` (single isomer, unassigned) [TAUTOMYCIN] yielded an IC50 [1] of 10 nM.
For `C=C1C(=O)N[C@H](C)C(=O)N[C@@H](CC(C)C)C(=O)N[C@@H](C(=O)O)[C@H](C)C(=O)N[C@@H](CCCNC(=N)N)C(=O)N[C@@H](/C=C/C(C)=C/[C@H](C)[C@H](Cc2ccccc2)OC)[C@H](C)C(=O)N[C@@H](C(=O)O)CCC(=O)N1C` [MICROCYSTIN-LR] (R[Adda][d(γGlu)][NMeDha][dA]L[dAsp(3S-Me)]-OH; lactam N-7), the IC50 [2] was 0.065 nM.
`C=C1[C@@H](O)[C@@H]2O[C@]3(CC[C@H](/C=C/[C@@H](C)[C@@H]4CC(C)=C[C@@]5(O[C@H](C[C@@](C)(O)C(=O)O)CC[C@H]5O)O4)O3)CC[C@H]2O[C@@H]1[C@@H](O)C[C@H](C)[C@H]1O[C@@]2(CCCCO2)CC[C@H]1C` [OKADAIC ACID] showed an IC50 [3] of 0.45 nM and an IC50 [4] of 1 nM.
For `COC[C@@H]([C@H](O)[C@H](O)C(=O)N[C@H](C)C[C@H](C)c1nc(/C=C/C[C@@H]2O[C@]3(C[C@@H](O)[C@@H]2C)O[C@H]([C@H](C[C@H](O)[C@H](C)[C@H](O)[C@H](C)/C=C(C)/C(C)=C/C=C/C(C)=C\C#N)OC)[C@H](OP(=O)(O)O)C3(C)C)co1)N(C)C` [CALYCULIN], the IC50 [1] was 9.71 nM.
`CC=C1C(=O)N[C@@H](C(=O)O)[C@H](C)C(=O)N[C@@H](CCCNC(=N)N)C(=O)N[C@@H](/C=C/C(C)=C/[C@H](C)[C@H](Cc2ccccc2)OC)[C@H](C)C(=O)N[C@@H](C(=O)O)CCC(=O)N1C` gave an IC50 [3] of 0.2 nM and an IC50 [4] of 1 nM.
